Values after ≈ are worked out from the molar mass of the structure shown.
Legend:
Staphylococcus aureus = test: Antibacterial activity against Staphylococcus aureus PTCC 1337 after 24 hrs by microplate alamar blue assay; format: functional; details: for MIC: Staphylococcus aureus, PTCC 1337, 24 h
Summary of the method: (§1)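 Bacteria from Persian type culture collection grown in Mueller–Hinton broth. Inoculum suspensions adjusted to 0.5 McFarland, final inoculum 1.5 ×10⁴. Compounds dissolved in DMSO, serially diluted twofold across the 8–512 range in 96-well plates, Alamar Blue added, sealed plates incubated 24 h at 37 °C. MIC is the lowest concentration preventing the blue-to-pink colour change. Ciprofloxacin was the reference drug.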

Candida albicans = test: Antifungal activity against Candida albicans PTCC 5027 after 48 hrs by microplate alamar blue assay; format: functional; details: for MIC: Candida albicans, PTCC 5027, 48 h
Summary of the method: (§2)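 Fungi from Persian type culture collection, tested in RPMI 1640 buffered with MOPS at pH 7.0. Final inoculum 1.5 ×10⁵. Compounds in DMSO, twofold serial dilutions over 8–512 in 96-well plates with Alamar Blue, incubated 48 h at 25 °C. MIC is the lowest concentration blocking the blue-to-pink shift. Ketoconazole was the reference agent.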

Pseudomonas aeruginosa = test: Antibacterial activity against Pseudomonas aeruginosa PTCC 1074 after 24 hrs by microplate alamar blue assay; format: functional; details: for MIC: Pseudomonas aeruginosa, PTCC 1074, 24 h; summary of the method: as §1
Listeria monocytogenes = test: Antibacterial activity against Listeria monocytogenes PTCC 1165 after 24 hrs by microplate alamar blue assay; format: functional; details: PTCC 1165, 24 h; summary of the method: as §1
Escherichia coli = test: Antibacterial activity against Escherichia coli PTCC 1338 after 24 hrs by microplate alamar blue assay; format: functional; details: PTCC 1338, 24 h; summary of the method: as §1
Bacillus subtilis = test: Antibacterial activity against Bacillus subtilis PTCC 1023 after 24 hrs by microplate alamar blue assay; format: functional; details: PTCC 1023, 24 h; summary of the method: as §1
Aspergillus flavus = test: Antifungal activity against Aspergillus flavus PTCC 5003 after 48 hrs by microplate alamar blue assay; format: functional; details: PTCC 5003, 48 h; summary of the method: as §2
[1] = system: Salmonella enterica subsp. enterica; test: Antibacterial activity against Salmonella enteritidis PTCC 1091 after 24 hrs by microplate alamar blue assay; format: functional, Salmonella enterica subsp. enterica serovar Enteritidis; details: PTCC 1091, 24 h; summary of the method: as §1
Aspergillus niger = test: Antifungal activity against Aspergillus niger 5021 after 48 hrs by microplate alamar blue assay; format: functional; details: Aspergillus niger, 5021, 48 h; summary of the method: as §2

SMILES | -logMIC (Staphylococcus aureus) | -logMIC (Candida albicans) | -logMIC (Pseudomonas aeruginosa) | MIC (Listeria monocytogenes) | MIC (Escherichia coli) | MIC (Bacillus subtilis) | MIC (Staphylococcus aureus) | MIC (Candida albicans) | MIC (Aspergillus flavus) | MIC (Pseudomonas aeruginosa) | MIC [1] | MIC (Aspergillus niger)
Cc1cc(=O)oc2cc(NC(=O)c3cc(=O)c(O)cn3C)ccc12 | 4.49 | 3.89 | 3.59 |  |  |  |  |  |  |  |  | 
Cc1cc(=O)oc2cc(NC(=O)c3cc(=O)c(OCc4ccccc4)co3)ccc12 | 3.89 | 3.89 | 3.59 |  |  |  |  |  |  |  |  | 
O=C(O)c1cc(=O)c(OCc2ccccc2)co1 | 3.59 | 3.89 | 3.89 |  |  |  |  |  |  |  |  | 
Cn1cc(OCc2ccccc2)c(=O)cc1C(=O)Nc1ccccc1 | 3.89 | 3.89 | 3.59 |  |  |  |  |  |  |  |  | 
Cn1cc(O)c(=O)cc1C(=O)Nc1ccccc1 | 4.8 | 3.89 | 3.89 |  |  |  |  |  |  |  |  | 
Cc1cc(=O)c(O)c(C(=O)Nc2cnc3ccccc3c2)o1 | 5.1 |  | 3.89 |  |  |  |  |  |  |  |  | 
Cc1cc(=O)c(O)c(C(=O)Nc2cccc3ccccc23)o1 | 3.59 | 3.89 | 3.89 |  |  |  |  |  |  |  |  | 
CCN(CC)Cc1c[nH]c(C)c(O)c1=O | 4.19 | 3.89 | 3.29 | > 512 µg/mL | 512 µg/mL (≈ 2430 µM) | > 512 µg/mL | 512 µg/mL (≈ 2430 µM) | 512 µg/mL (≈ 2430 µM) | 512 µg/mL (≈ 2430 µM) | 256 µg/mL (≈ 1220 µM) | 128 µg/mL (≈ 609 µM) | 512 µg/mL (≈ 2430 µM)
O=c1cc(CCl)occ1O | 3.59 | 3.89 | 4.19 | > 512 µg/mL | > 512 µg/mL | > 512 µg/mL | > 512 µg/mL | 512 µg/mL (≈ 3190 µM) | 16 µg/mL (≈ 99.7 µM) | > 512 µg/mL | > 512 µg/mL | 128 µg/mL (≈ 797 µM)
Cc1cc(=O)oc2cc(NC(=O)c3cc(=O)c(OCc4ccccc4)cn3C)ccc12 | 3.59 | 3.89 | 3.89 |  |  |  |  |  |  |  |  | 
Cc1cc(=O)c(OCc2ccccc2)c(C(=O)Nc2cnc3ccccc3c2)o1 | 3.89 | 3.89 | 3.89 |  |  |  |  |  |  |  |  | 
O=C(Nc1ccccc1)c1cc(=O)c(OCc2ccccc2)co1 | 3.89 | 3.89 | 3.59 |  |  |  |  |  |  |  |  | 
CCCCn1ccc(=O)c(O)c1C | 3.89 | 3.59 | 3.29 | > 512 µg/mL | 512 µg/mL (≈ 2830 µM) | 512 µg/mL (≈ 2830 µM) | 256 µg/mL (≈ 1410 µM) | 256 µg/mL (≈ 1410 µM) | 256 µg/mL (≈ 1410 µM) | 512 µg/mL (≈ 2830 µM) | 256 µg/mL (≈ 1410 µM) | 256 µg/mL (≈ 1410 µM)
CCCn1ccc(=O)c(O)c1C | 3.29 | 3.29 | 3.89 | 512 µg/mL (≈ 3060 µM) | 128 µg/mL (≈ 766 µM) | 256 µg/mL (≈ 1530 µM) | 16 µg/mL (≈ 95.7 µM) | 256 µg/mL (≈ 1530 µM) | 256 µg/mL (≈ 1530 µM) | 512 µg/mL (≈ 3060 µM) | 128 µg/mL (≈ 766 µM) | 512 µg/mL (≈ 3060 µM)
O=C(O)c1cn(C2CC2)c2cc(N3CCNCC3)c(F)cc2c1=O [CIPROFLOXACIN] |  |  |  | 1 µg/mL (≈ 3.02 µM) |  | 0.06 µg/mL (≈ 0.181 µM) | 0.5 µg/mL (≈ 1.51 µM) |  |  |  | 1 µg/mL (≈ 3.02 µM) | 
CC(=O)N1CCN(c2ccc(OCC3COC(Cn4ccnc4)(c4ccc(Cl)cc4Cl)O3)cc2)CC1 (configuration not stated) [KETOCONAZOLE] |  |  |  |  |  |  |  | 2 µg/mL (≈ 3.76 µM) | 8 µg/mL (≈ 15.1 µM) |  |  | 4 µg/mL (≈ 7.53 µM)
O=c1cc(CO)occ1O [KOJIC ACID] | 3.59 | 3.89 | 3.89 |  |  |  |  |  |  |  |  | 
